{"source": "ChEMBL document CHEMBL2385051", "about": "“Facile synthesis of new imidazo[1,2-a]pyridines carrying 1,2,3-triazoles via click chemistry and their antiepileptic studies” (Bioorg Med Chem Lett, 2013)", "key": {"Mus musculus [1]": {"tested_on": "Mus musculus", "test": "Anticonvulsant activity in NMRI mouse assessed as protection against subcutaneous pentylene tetrazole-induced seizure at 20 to 100 mg/kg, ip after 0.5 hrs", "type": "functional, organism-based", "how_it_was_run": "(§1)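 Mice received 20, 40 and 100 mg/kg test doses. Seizures were induced by electrical shock (MES) or PTZ injection (scPTZ) at 0.5 and 4 h after dosing. The value recorded is the minimal dose protecting more than 50% of mice against seizure.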"}, "Mus musculus [2]": {"tested_on": "Mus musculus", "test": "Anticonvulsant activity in ip dosed NMRI mouse assessed as dose required to cause protection against subcutaneous pentylene tetrazole-induced seizure after 4 hrs", "type": "functional", "conditions": "read-out: MED", "how_it_was_run": "as §1"}, "[3]": {"test": "Neurotoxicity in ip dosed NMRI mouse assessed as dose required to cause minimal motor impairment after 0.5 hrs by rotarod test", "type": "toxicity, organism-based", "conditions": "in vivo, read-out: MTC50", "how_it_was_run": "(§2)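 Rotarod motor-impairment test in mice given 20, 40 and 100 mg/kg doses, read 0.5 and 4 h after administration. The value recorded is the minimal dose producing toxicity in more than 50% of mice.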"}, "Mus musculus [4]": {"tested_on": "Mus musculus", "test": "Anticonvulsant activity in NMRI mouse assessed as protection against maximal electroshock-induced seizures at 20 to 100 mg/kg, ip after 0.5 hrs", "type": "functional, organism-based", "how_it_was_run": "as §1"}, "[5]": {"test": "Neurotoxicity in ip dosed NMRI mouse assessed as dose required to cause minimal motor impairment after 4 hrs by rotarod test", "type": "toxicity, organism-based", "conditions": "in vivo, read-out: MTC50", "how_it_was_run": "as §2"}, "Mus musculus [6]": {"tested_on": "Mus musculus", "test": "Anticonvulsant activity in NMRI mouse assessed as protection against maximal electroshock-induced seizures at 20 to 100 mg/kg, ip after 4 hrs", "type": "functional, organism-based", "how_it_was_run": "as §1"}, "Mus musculus [7]": {"tested_on": "Mus musculus", "test": "Neurotoxicity in NMRI mouse assessed as minimal motor impairment at 20 to 100 mg/kg, ip after 4 hrs by rotarod test", "type": "toxicity, organism-based", "parameters": "dose 20-100 mg/kg, route intraperitoneal", "conditions": "in vivo", "how_it_was_run": "as §2"}, "Mus musculus [8]": {"tested_on": "Mus musculus", "test": "Anticonvulsant activity in ip dosed NMRI mouse assessed as dose required to cause protection against maximal electroshock-induced seizures after 0.5 hrs", "type": "functional", "conditions": "read-out: MED", "how_it_was_run": "as §1"}, "Mus musculus [9]": {"tested_on": "Mus musculus", "test": "Anticonvulsant activity in ip dosed NMRI mouse assessed as dose required to cause protection against maximal electroshock-induced seizures after 4 hrs", "type": "functional", "conditions": "read-out: MED", "how_it_was_run": "as §1"}, "Mus musculus [10]": {"tested_on": "Mus musculus", "test": "Anticonvulsant activity in ip dosed NMRI mouse assessed as dose required to cause protection against subcutaneous pentylene tetrazole-induced seizure after 0.5 hrs", "type": "functional", "conditions": "read-out: MED", "how_it_was_run": "as §1"}, "Mus musculus [11]": {"tested_on": "Mus musculus", "test": "Neurotoxicity in NMRI mouse assessed as minimal motor impairment at 20 to 100 mg/kg, ip after 0.5 hrs by rotarod test", "type": "toxicity, organism-based", "parameters": "dose 20-100 mg/kg, route intraperitoneal", "conditions": "in vivo", "how_it_was_run": "as §2"}, "Mus musculus [12]": {"tested_on": "Mus musculus", "test": "Anticonvulsant activity in NMRI mouse assessed as protection against subcutaneous pentylene tetrazole-induced seizure at 20 to 100 mg/kg, ip after 4 hrs", "type": "functional, organism-based", "how_it_was_run": "as §1"}}, "note": "Calls of active or inactive are those of the source. The rule behind the calls is not given here."}
{"smiles": "Cc1cccn2c(/C=N/OCc3cn(Cc4ccc([N+](=O)[O-])cc4)nn3)c(-c3ccc(F)cc3)nc12", "values": [{"measurement": "Activity", "setting": "Mus musculus [1]", "result": "inactive"}, {"measurement": "minimal effective dose", "setting": "Mus musculus [2]", "result": 40, "unit": "mg/kg"}, {"measurement": "TD50 at 0.5 h", "setting": "[3]", "result": 100, "unit": "mg/kg"}, {"measurement": "Activity", "setting": "Mus musculus [4]", "result": "inactive"}, {"measurement": "TD50 at 4 h", "setting": "[5]", "result": 100, "unit": "mg/kg"}, {"measurement": "Activity", "setting": "Mus musculus [6]", "result": "inactive"}]}
{"smiles": "Cc1ccc(-c2nc3ccc(Br)cn3c2/C=N/OCc2cn(Cc3ccc([N+](=O)[O-])cc3)nn2)cc1", "values": [{"measurement": "Activity", "setting": "Mus musculus [7]", "result": "Non-toxic"}, {"measurement": "minimal effective dose", "setting": "Mus musculus [2]", "result": 20, "unit": "mg/kg"}, {"measurement": "minimal effective dose", "setting": "Mus musculus [8]", "result": 40, "unit": "mg/kg"}, {"measurement": "minimal effective dose", "setting": "Mus musculus [9]", "result": 100, "unit": "mg/kg"}, {"measurement": "minimal effective dose", "setting": "Mus musculus [10]", "result": 20, "unit": "mg/kg"}, {"measurement": "Activity", "setting": "Mus musculus [11]", "result": "Non-toxic"}]}
{"smiles": "C#CCO/N=C/c1c(-c2ccc(F)cc2)nc2ccc(Br)cn12", "values": [{"measurement": "Activity", "setting": "Mus musculus [7]", "result": "Non-toxic"}, {"measurement": "Activity", "setting": "Mus musculus [12]", "result": "inactive"}, {"measurement": "minimal effective dose", "setting": "Mus musculus [10]", "result": 40, "unit": "mg/kg"}, {"measurement": "Activity", "setting": "Mus musculus [11]", "result": "Non-toxic"}, {"measurement": "Activity", "setting": "Mus musculus [4]", "result": "inactive"}, {"measurement": "Activity", "setting": "Mus musculus [6]", "result": "inactive"}]}
{"smiles": "O=[N+]([O-])c1ccc(Cn2cc(CO/N=C/c3c(-c4ccc(F)cc4)nc4ccc(Br)cn34)nn2)cc1", "values": [{"measurement": "minimal effective dose", "setting": "Mus musculus [2]", "result": 100, "unit": "mg/kg"}, {"measurement": "minimal effective dose", "setting": "Mus musculus [9]", "result": 100, "unit": "mg/kg"}, {"measurement": "minimal effective dose", "setting": "Mus musculus [10]", "result": 40, "unit": "mg/kg"}, {"measurement": "Activity", "setting": "Mus musculus [11]", "result": "Non-toxic"}, {"measurement": "Activity", "setting": "Mus musculus [4]", "result": "inactive"}, {"measurement": "TD50 at 4 h", "setting": "[5]", "result": 100, "unit": "mg/kg"}]}
{"smiles": "C#CCO/N=C/c1c(-c2ccc(C)cc2)nc2c(C)cccn12", "values": [{"measurement": "Activity", "setting": "Mus musculus [7]", "result": "Non-toxic"}, {"measurement": "minimal effective dose", "setting": "Mus musculus [2]", "result": 20, "unit": "mg/kg"}, {"measurement": "minimal effective dose", "setting": "Mus musculus [8]", "result": 20, "unit": "mg/kg"}, {"measurement": "minimal effective dose", "setting": "Mus musculus [9]", "result": 40, "unit": "mg/kg"}, {"measurement": "minimal effective dose", "setting": "Mus musculus [10]", "result": 20, "unit": "mg/kg"}, {"measurement": "Activity", "setting": "Mus musculus [11]", "result": "Non-toxic"}]}
{"smiles": "Cc1ccc(-c2nc3c(C)cccn3c2/C=N/OCc2cn(Cc3ccc(C#N)cc3)nn2)cc1", "values": [{"measurement": "Activity", "setting": "Mus musculus [1]", "result": "inactive"}, {"measurement": "minimal effective dose", "setting": "Mus musculus [2]", "result": 100, "unit": "mg/kg"}, {"measurement": "Activity", "setting": "Mus musculus [11]", "result": "Non-toxic"}, {"measurement": "Activity", "setting": "Mus musculus [4]", "result": "inactive"}, {"measurement": "TD50 at 4 h", "setting": "[5]", "result": 100, "unit": "mg/kg"}, {"measurement": "Activity", "setting": "Mus musculus [6]", "result": "inactive"}]}
{"smiles": "Cc1ccc(-c2nc3c(C)cccn3c2/C=N/OCc2cn(Cc3ccc([N+](=O)[O-])cc3)nn2)cc1", "values": [{"measurement": "Activity", "setting": "Mus musculus [7]", "result": "Non-toxic"}, {"measurement": "minimal effective dose", "setting": "Mus musculus [2]", "result": 20, "unit": "mg/kg"}, {"measurement": "minimal effective dose", "setting": "Mus musculus [8]", "result": 40, "unit": "mg/kg"}, {"measurement": "minimal effective dose", "setting": "Mus musculus [9]", "result": 40, "unit": "mg/kg"}, {"measurement": "minimal effective dose", "setting": "Mus musculus [10]", "result": 20, "unit": "mg/kg"}, {"measurement": "Activity", "setting": "Mus musculus [11]", "result": "Non-toxic"}]}
{"smiles": "O=C1NC(=O)C(c2ccccc2)(c2ccccc2)N1", "note": "[PHENYTOIN]", "values": [{"measurement": "minimal effective dose", "setting": "Mus musculus [8]", "result": 20, "unit": "mg/kg"}, {"measurement": "minimal effective dose", "setting": "Mus musculus [9]", "result": 20, "unit": "mg/kg"}]}
{"smiles": "N#Cc1ccc(Cn2cc(CO/N=C/c3c(-c4ccc(F)cc4)nc4ccc(Br)cn34)nn2)cc1", "values": [{"measurement": "Activity", "setting": "Mus musculus [1]", "result": "inactive"}, {"measurement": "minimal effective dose", "setting": "Mus musculus [2]", "result": 100, "unit": "mg/kg"}, {"measurement": "minimal effective dose", "setting": "Mus musculus [9]", "result": 100, "unit": "mg/kg"}, {"measurement": "Activity", "setting": "Mus musculus [11]", "result": "Non-toxic"}, {"measurement": "Activity", "setting": "Mus musculus [4]", "result": "inactive"}, {"measurement": "TD50 at 4 h", "setting": "[5]", "result": 100, "unit": "mg/kg"}]}
{"smiles": "COc1ccc(Cn2cc(CO/N=C/c3c(-c4ccc(F)cc4)nc4ccc(Br)cn34)nn2)cc1", "values": [{"measurement": "Activity", "setting": "Mus musculus [7]", "result": "Non-toxic"}, {"measurement": "Activity", "setting": "Mus musculus [1]", "result": "inactive"}, {"measurement": "Activity", "setting": "Mus musculus [12]", "result": "inactive"}, {"measurement": "Activity", "setting": "Mus musculus [11]", "result": "Non-toxic"}, {"measurement": "Activity", "setting": "Mus musculus [4]", "result": "inactive"}, {"measurement": "Activity", "setting": "Mus musculus [6]", "result": "inactive"}]}
{"smiles": "Cc1cccn2c(/C=N/OCc3cn(Cc4ccc(C#N)cc4)nn3)c(-c3ccc(F)cc3)nc12", "values": [{"measurement": "Activity", "setting": "Mus musculus [1]", "result": "inactive"}, {"measurement": "minimal effective dose", "setting": "Mus musculus [2]", "result": 40, "unit": "mg/kg"}, {"measurement": "TD50 at 0.5 h", "setting": "[3]", "result": 100, "unit": "mg/kg"}, {"measurement": "Activity", "setting": "Mus musculus [4]", "result": "inactive"}, {"measurement": "TD50 at 4 h", "setting": "[5]", "result": 100, "unit": "mg/kg"}, {"measurement": "Activity", "setting": "Mus musculus [6]", "result": "inactive"}]}
